Measurements published in ChEMBL document CHEMBL4017520, “Discovery, Structure-Activity Relationship, and Antiparkinsonian Effect of a Potent and Brain-Penetrant Chemical Series of Positive Allosteric Modulators of Metabotropic Glutamate Receptor 4” (J Med Chem, 2017).
pEC50: −log10 of the molar value. ≈ marks a conversion by molar mass, not a printed value. Values belong to the compound of their own block, whether it stands above or below them. Calls of active or inactive are those of the source. The rule behind the calls is not given here.

Key:
[1] = biological target: Metabotropic glutamate receptor 4 (Homo sapiens, UniProt Q14833); assay: Positive allosteric modulation of recombinant human mGlu4 receptor expressed in HEK293 cells co-expressing Gi/Gq assessed as increase in glutamate-induced calcium flux preincubated for 10 mins followed by glutamate addition measured for 3 mins by Fluo4-AM dye based fluorescence assay; assay type: functional, cell-based; conditions: for pEC50: read-out: EC50; for EC50: hek293
Chain of Metabotropic glutamate receptor 4 (Q14833 whole entry): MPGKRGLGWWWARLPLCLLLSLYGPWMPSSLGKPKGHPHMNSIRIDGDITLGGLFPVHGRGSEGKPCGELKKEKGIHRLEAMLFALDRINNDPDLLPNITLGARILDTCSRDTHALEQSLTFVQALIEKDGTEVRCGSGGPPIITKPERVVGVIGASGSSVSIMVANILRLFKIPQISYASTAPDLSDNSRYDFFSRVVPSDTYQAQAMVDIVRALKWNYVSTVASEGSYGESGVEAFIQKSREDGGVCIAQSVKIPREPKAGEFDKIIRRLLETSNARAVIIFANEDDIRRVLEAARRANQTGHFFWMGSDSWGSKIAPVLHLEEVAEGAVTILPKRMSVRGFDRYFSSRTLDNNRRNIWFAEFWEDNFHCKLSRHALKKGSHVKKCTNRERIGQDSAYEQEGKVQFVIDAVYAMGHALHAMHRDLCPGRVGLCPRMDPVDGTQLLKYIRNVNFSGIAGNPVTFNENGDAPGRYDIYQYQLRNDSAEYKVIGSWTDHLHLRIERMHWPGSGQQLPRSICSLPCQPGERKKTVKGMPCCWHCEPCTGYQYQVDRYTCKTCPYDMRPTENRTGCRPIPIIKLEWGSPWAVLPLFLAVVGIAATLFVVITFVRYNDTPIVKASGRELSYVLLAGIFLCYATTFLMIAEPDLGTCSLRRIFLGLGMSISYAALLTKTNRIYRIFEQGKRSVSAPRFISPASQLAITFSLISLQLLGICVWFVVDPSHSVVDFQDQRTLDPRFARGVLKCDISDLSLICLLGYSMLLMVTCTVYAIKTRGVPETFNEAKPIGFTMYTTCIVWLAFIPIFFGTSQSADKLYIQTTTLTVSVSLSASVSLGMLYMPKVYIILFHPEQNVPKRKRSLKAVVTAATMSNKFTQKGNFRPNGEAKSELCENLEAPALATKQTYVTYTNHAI

[2] = Drug uptake in Sprague-Dawley rat brain at 10 mg/kg, po after 30 mins post dose administered as single dose by LC-MS/MS analysis; assay type: ADME, organism-based; conditions: read-out: Drug uptake
Summary of the method: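 Rats given a single oral dose of 10 mg/kg. The first plasma sample was taken at 15 min, and sampling continued to 24 h postdose. Brain was sampled at 30 min. Values are the mean (±SEM) of 3 rats.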

[3] = Drug uptake in Sprague-Dawley rat brain at 10 mg/kg, po after 60 mins post dose administered as single dose by LC-MS/MS analysis; assay type: ADME, organism-based; conditions: read-out: Drug uptake
Summary of the method: (§1)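 Rats given a single oral dose of 10 mg/kg. Brain concentrations were measured at 30, 60 and 90 min postdose, and brain AUC0–inf was determined. Values are the mean of three rats. Lower limit of quantification was 1 ng/mL.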

[4] = Thermodynamic solubility of the compound in water; assay type: physicochemical; conditions: read-out: Therm_solubility
Summary of the method: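 Thermodynamic solubility measured in milli-Q water.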

[5] = Drug uptake in Sprague-Dawley rat brain at 10 mg/kg, po after 90 mins post dose administered as single dose by LC-MS/MS analysis; assay type: ADME, organism-based; conditions: read-out: Drug uptake; summary of the method: as §1
[6] = biological target: Metabotropic glutamate receptor 1 (Homo sapiens) (UniProt Q13255); assay: Negative allosteric modulation of human mGlu1 receptor expressed in HEK293 cells co-expressing Gi/Gq assessed as reduction in EC20/EC80 glutamate-induced intracellular calcium level preincubated for 10 mins followed by glutamate addition measured for 3 mins by Fluo4-AM dye based fluorescence assay; assay type: functional, cell-based
Chain of Metabotropic glutamate receptor 1 (Homo sapiens) (Q13255 19-1194 limits assumed): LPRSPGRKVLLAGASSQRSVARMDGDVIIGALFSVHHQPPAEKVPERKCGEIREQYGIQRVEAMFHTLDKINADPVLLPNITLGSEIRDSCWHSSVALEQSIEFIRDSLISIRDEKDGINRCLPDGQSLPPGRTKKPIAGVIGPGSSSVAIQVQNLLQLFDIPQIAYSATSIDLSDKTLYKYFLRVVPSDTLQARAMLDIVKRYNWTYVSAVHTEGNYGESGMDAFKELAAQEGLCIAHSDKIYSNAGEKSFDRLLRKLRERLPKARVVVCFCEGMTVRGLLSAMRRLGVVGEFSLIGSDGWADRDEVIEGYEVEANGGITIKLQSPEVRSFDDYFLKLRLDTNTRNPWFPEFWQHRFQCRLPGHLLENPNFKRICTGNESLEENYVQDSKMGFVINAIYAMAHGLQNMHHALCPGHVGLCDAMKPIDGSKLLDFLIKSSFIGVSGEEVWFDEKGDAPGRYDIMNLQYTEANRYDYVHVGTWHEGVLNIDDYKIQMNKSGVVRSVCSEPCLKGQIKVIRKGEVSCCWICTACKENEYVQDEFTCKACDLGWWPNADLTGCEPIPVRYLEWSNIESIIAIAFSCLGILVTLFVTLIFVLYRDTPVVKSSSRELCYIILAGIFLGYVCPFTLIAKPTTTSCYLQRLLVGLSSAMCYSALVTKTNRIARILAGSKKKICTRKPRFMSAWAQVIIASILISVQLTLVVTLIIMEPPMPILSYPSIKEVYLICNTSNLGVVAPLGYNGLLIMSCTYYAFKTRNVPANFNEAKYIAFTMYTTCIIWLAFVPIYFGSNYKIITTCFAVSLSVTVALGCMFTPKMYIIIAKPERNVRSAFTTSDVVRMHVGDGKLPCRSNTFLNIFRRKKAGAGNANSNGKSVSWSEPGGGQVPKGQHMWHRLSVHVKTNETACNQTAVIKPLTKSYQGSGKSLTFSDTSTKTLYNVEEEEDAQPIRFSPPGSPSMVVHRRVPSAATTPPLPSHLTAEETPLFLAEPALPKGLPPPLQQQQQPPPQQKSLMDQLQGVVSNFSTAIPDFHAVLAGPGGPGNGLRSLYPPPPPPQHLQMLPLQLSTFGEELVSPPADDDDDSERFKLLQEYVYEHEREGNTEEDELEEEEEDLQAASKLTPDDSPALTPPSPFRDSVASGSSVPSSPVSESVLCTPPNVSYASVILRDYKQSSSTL
Summary of the method: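 HEK-293 cells transiently expressing human mGluR1 with a Gα15, Gqi9 or GqTOP G protein for calcium read-out; Fluo4-AM loaded. Compound added 10 min, then EC80 glutamate, fluorescence recorded 3 min; concentration–response over 20 concentrations, duplicate, three independent experiments.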

Structure (SMILES): O/N=c1\cc(-c2cc3cccn3cn2)oc2ccc(OCCN3CCC(F)(F)CC3)cc12
pEC50 [1]: 6.82

Structure (SMILES): O/N=c1\cc(-c2cc3sccc3cn2)oc2ccc(O[C@@H]3CCN(c4ccncn4)C3)cc12
pEC50 [1]: 7.77 | concentration at 0.5 h [2]: 20 ng/g | concentration at 1 h [3]: 9.5 ng/g

Structure (SMILES): O/N=c1\cc(-c2cc3cccn3cn2)oc2ccccc12
pEC50 [1]: 6.96 | solubility thermodynamic [4]: 0.2 µM (≈ 0.0555 µg/mL)

Structure (SMILES): O/N=c1\cc(-c2cc3sccc3cn2)oc2ccc(CCCN3CCC(F)(F)C3)cc12
pEC50 [1]: 7.60 | concentration at 0.5 h [2]: 275 ng/g | concentration at 1.5 h [5]: 137 ng/g | concentration at 1 h [3]: 197 ng/g

Structure (SMILES): CN1CCCC12CCN(CCOc1ccc3oc(-c4cc5sccc5cn4)c/c(=N\O)c3c1)CC2
pEC50 [1]: 7.22 | concentration at 0.5 h [2]: < 1 ng/g | concentration at 1 h [3]: < 1 ng/g

Structure (SMILES): CN(C)C1CCN(CCOc2ccc3oc(-c4cc5cccn5cn4)c/c(=N\O)c3c2)CC1
pEC50 [1]: 6.78 | concentration at 0.5 h [2]: 2.8 ng/g | concentration at 1 h [3]: 2.9 ng/g

Structure (SMILES): O/N=c1\cc(-c2cc3sccc3cn2)oc2ccc(OCCN3CCC(F)(F)CC3)cc12
pEC50 [1]: 7.05 | concentration at 0.5 h [2]: 239 ng/g | concentration at 1.5 h [5]: 194 ng/g | concentration at 1 h [3]: 207 ng/g

Structure (SMILES): CN1CCN(CCOc2ccc3oc(-c4cc5ccccc5cn4)c/c(=N\O)c3c2)CC1
pEC50 [1]: 5.01

Structure (SMILES): O/N=c1\cc(-c2cc3sccc3cn2)oc2ccc(OCCN3CCOCC3)cc12
pEC50 [1]: 7.46 | concentration at 0.5 h [2]: 408 ng/g | concentration at 1.5 h [5]: 281 ng/g | concentration at 1 h [3]: 521 ng/g

Structure (SMILES): Cc1ncccc1N1CCC(Cc2ccc3oc(-c4cc5sccc5cn4)c/c(=N\O)c3c2)CC1
pEC50 [1]: 8.40 | concentration at 0.5 h [2]: 7.4 ng/g | concentration at 1 h [3]: < 1 ng/g

Structure (SMILES): O/N=c1\cc(-c2cn3cccc3cn2)oc2ccccc12
pEC50 [1]: 6.55

Structure (SMILES): CC(=O)N1CCC(Oc2ccc3oc(-c4cc5cccn5cn4)c/c(=N\O)c3c2)CC1
pEC50 [1]: 8.00 | concentration at 0.5 h [2]: 24.1 ng/g | concentration at 1 h [3]: 12.1 ng/g

Structure (SMILES): O/N=c1\cc(-c2cc3sccc3cn2)oc2ccc(OC3CN(c4cccnc4)C3)cc12
pEC50 [1]: 8.40 | concentration at 0.5 h [2]: 33.4 ng/g | concentration at 1 h [3]: 26.7 ng/g

Structure (SMILES): O/N=c1\cc(-c2cc3cccn3cn2)oc2ccc(OCCN3CCCC3)cc12
pEC50 [1]: 5.63

Structure (SMILES): CN(C)C(=O)N1CC(Oc2ccc3oc(-c4cc5cccn5cn4)c/c(=N\O)c3c2)C1
pEC50 [1]: 7.46 | concentration at 0.5 h [2]: 25.5 ng/g | concentration at 1 h [3]: 8.8 ng/g

Structure (SMILES): Cc1cc(CCCOc2ccc3oc(-c4cc5cccn5cn4)c/c(=N\O)c3c2)ccn1
pEC50 [1]: 7.72 | concentration at 0.5 h [2]: 77.3 ng/g | concentration at 1 h [3]: 82.5 ng/g

Structure (SMILES): CN1CCN(CCOc2ccc3oc(-c4cc5cccn5cn4)c/c(=N\O)c3c2)CC1
pEC50 [1]: 5.77

Structure (SMILES): O/N=c1\cc(/C=C/c2ccccc2)oc2ccccc12
pEC50 [1]: 4.85

Structure (SMILES): CC(=O)N1CC(Oc2ccc3oc(-c4cc5sccc5cn4)c/c(=N\O)c3c2)C1
pEC50 [1]: 7.28 | concentration at 0.5 h [2]: < 1 ng/g | concentration at 1 h [3]: < 1 ng/g

Structure (SMILES): O=C(Nc1ccccc1)[C@]12C[C@H]1/C(=N\O)c1ccccc1O2
Activity [6]: Active

Structure (SMILES): CN1CCN(CCCNc2ccc3oc(-c4cc5ccccc5cn4)c/c(=N\O)c3c2)CC1
pEC50 [1]: 5.28

Structure (SMILES): CC(=O)N1CCC(COc2ccc3oc(-c4cc5sccc5cn4)c/c(=N\O)c3c2)CC1
pEC50 [1]: 8.22 | concentration at 0.5 h [2]: 10.7 ng/g | concentration at 1 h [3]: 6.5 ng/g

Structure (SMILES): Cc1cc(C)n2cnc(-c3c/c(=N\O)c4ccccc4o3)cc12
EC50 [1]: Not Active

Structure (SMILES): Cl.O/N=c1\cc(-c2cc3cccn3cn2)oc2ccc(OCCN3CCOCC3)cc12
solubility thermodynamic [4]: 10600 µM

Structure (SMILES): O/N=c1\cc(-c2cc3cccn3cn2)oc2ccc(OCCCc3cccnc3)cc12
pEC50 [1]: 7.30 | concentration at 0.5 h [2]: 3.4 ng/g | concentration at 1 h [3]: 2.3 ng/g

Structure (SMILES): O/N=c1\cc(-c2ccn3ccnc3c2)oc2ccccc12
EC50 [1]: Not Active

Structure (SMILES): COCCOc1ccc2oc(-c3cc4cccn4cn3)c/c(=N\O)c2c1
pEC50 [1]: 6.80 | solubility thermodynamic [4]: 16.3 µM (≈ 5.73 µg/mL)

Structure (SMILES): O/N=c1\cc(-c2cc3sccc3cn2)oc2ccc(CCCN3CCC(F)(F)CC3)cc12
pEC50 [1]: 6.97 | concentration at 0.5 h [2]: 157 ng/g | concentration at 1.5 h [5]: 100 ng/g | concentration at 1 h [3]: 201 ng/g

Structure (SMILES): O/N=c1\cc(-c2cc3sccc3cn2)oc2ccc(NC3CCN(c4ccncn4)CC3)cc12
pEC50 [1]: 7.28 | concentration at 1 h [3]: < 1 ng/g

Further lines, results first:

pEC50 [1]: < 4.52
Structure (SMILES): O/N=c1\cc(-c2cc3ccccc3o2)oc2ccccc12

EC50 [1]: Not Active
Structure (SMILES): O/N=c1\cc(-c2cc3ccccc3cn2)oc2c(Cl)cccc12

pEC50 [1]: 5.90
Structure (SMILES): O/N=c1\cc(-c2cc3cnccc3cn2)oc2ccccc12

pEC50 [1]: 5.76
Structure (SMILES): O/N=c1\cc(-c2cc3ccccc3cn2)oc2cc(Br)ccc12

EC50 [1]: Not Active
Structure (SMILES): O=c1cc(-c2cc3ccccc3cn2)oc2ccccc12

pEC50 [1]: 6.07
Structure (SMILES): Cn1ccc2cc(-c3c/c(=N\O)c4ccccc4o3)ncc21

EC50 [1]: Not Active
Structure (SMILES): O/N=c1\cc(-c2ccc3ccccc3c2)oc2ccccc12

pEC50 [1]: 6.62
Structure (SMILES): O/N=c1\cc(-c2cc3ncccc3cn2)oc2ccccc12

pEC50 [1]: 5.61
Structure (SMILES): O/N=c1\cc(-c2cc3ccccc3cn2)oc2ccc(C(F)(F)F)cc12

pEC50 [1]: 5.52
Structure (SMILES): COCCOc1ccc2/c(=N/O)cc(-c3cc4ccccc4cn3)oc2c1

pEC50 [1]: 6.16
Structure (SMILES): O/N=c1\cc(-c2cc3ccccc3cn2)oc2ccc(Br)cc12

EC50 [1]: Not Active
Structure (SMILES): O/N=c1\cc(-c2cnc3ccccc3n2)oc2ccccc12

pEC50 [1]: 5.94
Structure (SMILES): COc1ccc2/c(=N/O)cc(-c3cc4ccccc4cn3)oc2c1

EC50 [1]: Not Active
Structure (SMILES): Cc1c(-c2cc3ccccc3cn2)oc2ccccc2/c1=N/O

pEC50 [1]: 6.89
Structure (SMILES): O/N=c1\cc(-c2cc3ccsc3cn2)oc2ccccc12

pEC50 [1]: 6.00
Structure (SMILES): O/N=c1\cc(-c2cc3ccccc3cn2)oc2ccc(C3CC3)cc12

EC50 [1]: Not Active
Structure (SMILES): O/N=c1\cc(-c2ccc3ccccc3n2)oc2ccccc12

pEC50 [1]: 5.79
Structure (SMILES): O/N=c1\cc(-c2cc3ccccc3cn2)oc2ccc(OC(F)(F)F)cc12

pEC50 [1]: 5.40
Structure (SMILES): O/N=c1\cc(-c2cnc3ccccc3c2)oc2ccccc12

pEC50 [1]: < 4.52
Structure (SMILES): O/N=c1\cc(-c2cc3ccccc3[nH]2)oc2ccccc12

pEC50 [1]: 5.86
Structure (SMILES): COc1ccc2oc(-c3cc4ccccc4cn3)c/c(=N\O)c2c1

pEC50 [1]: 7.30
Structure (SMILES): O/N=c1\cc(-c2cc3cc[nH]c3cn2)oc2ccccc12

EC50 [1]: Not Active
Structure (SMILES): CON=c1cc(-c2cc3ccccc3cn2)oc2ccccc12

pEC50 [1]: 6.01
Structure (SMILES): Cc1ccc2oc(-c3cc4ccccc4cn3)c/c(=N\O)c2c1

EC50 [1]: Not Active
Structure (SMILES): Cn1c(-c2c/c(=N\O)c3ccccc3o2)cc2ccccc21

pEC50 [1]: 5.16
Structure (SMILES): O/N=c1\cc(-c2ccc3ncccc3c2)oc2ccccc12

EC50 [1]: Not Active
Structure (SMILES): O/N=c1\cc(-c2cc3ccccc3s2)oc2ccccc12

pEC50 [1]: 5.76
Structure (SMILES): O/N=c1\cc(-c2cc3ccccc3cn2)oc2cc(CCc3ccccc3)ccc12

pEC50 [1]: 6.51
Structure (SMILES): O/N=c1\cc(-c2cc3ccccc3cn2)oc2ccccc12

pEC50 [1]: 6.12
Structure (SMILES): COCCOc1ccc2oc(-c3cc4ccccc4cn3)c/c(=N\O)c2c1

pEC50 [1]: 6.70
Structure (SMILES): O/N=c1\cc(-c2cc3sccc3cn2)oc2ccccc12
